Compound activity deposited in PubChem BioAssay by several laboratories.
Jurkat tox 60K: cytotoxicity toward Jurkat T cells, primary screen, cytotoxicity control, cell-based, Jurkat E6.1, 60K MLSMR library. hit rate 1.2% among 56,000. Jurkat E6.1 viability, ATP luminescence, 48 h. AID 463, 2006. inhibition, % at 4 µM;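 active means inhibition above the mean inhibition of all tested compounds plus 3 SD, cut at about 28% in these data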
D1 allo mod: D1 CRE-luciferase signal change, two-sided – cell-based, HEK293 D1, dopamine EC30, D1 allosteric modulator project, primary screen; D(1A) dopamine receptor (Homo sapiens), P21728; dopamine EC30 potentiation; actives deviate in either direction; B-score at 10 µM; hit rate 5.9% among 58,000; AID 641, 2007;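 active means luminescence count or its row- and column-corrected plate score outside the 99.7% band of the plate's sample wells, on either side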
M1 antagonist: antagonists of rat M1 muscarinic receptor; CHO-M1 cells, Fluo-4 calcium, ACh EC80 antagonist mode; stronger effect = lower value; AID 628, 2007; hit rate 3.4% among 64,000; B-score at 10 µM; Muscarinic acetylcholine receptor M1 (Rattus norvegicus), P08482;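 active means calcium fluorescence response, raw or row-and-column corrected B-score, differing from the plate sample mean either way at a set confidence level, mostly lower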
HEK293 NFkB inh: inhibitors of PMA/ionomycin-induced NF-kB reporter, primary screen, antigen receptor NF-kB inhibitor project, cell-based, HEK-293 luciferase reporter, luminescence; AID 465, 2006; hit rate 0.21% among 62,000; inhibition, % at 3 µM; HEK-293 NF-kB luciferase reporter;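 active means inhibition above the mean of all tested compounds plus 3 SD, cut at about 40% in these data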;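 further: 0% = stimulated DMSO wells and 100% = 10 µM reference inhibitor 5653914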
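Timing: 1 h pretreatment, 16 h stimulation, 37 °C; system: HEK-293 cells with stable firefly luciferase reporter driven by four HIV NF-kB elements; doses: 3 µM once, 0.30% DMSO; measured by: luciferase luminescence; control set: DMSO and 10 µM reference inhibitor; repeats: single test; reagent: PMA plus ionomycin mix as NF-kB-activating stimulus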
DAT uptake mod: changed hDAT dopamine uptake under cocaine IC80, either direction, primary screen, cocaine antagonist project, cell-based, LLC-PK1 hDAT, [14C]-dopamine uptake, MLSMR; hit rate 1.3% among 110,000; LLC-PK1 hDAT cells, [14C]-dopamine uptake with cocaine IC80; actives deviate in either direction; B-score at 10 µM; Sodium-dependent dopamine transporter (Homo sapiens), Q01959;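 active means Z score or B-score, a plate-position-corrected score, falls beyond the plate's 99.7% confidence bounds, in either direction; inactive means both scores lie inside the 99.7% bounds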;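 further: scored against the spread of the other compound wells on the same plate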
Target sequence (Q01959 whole entry, looked up): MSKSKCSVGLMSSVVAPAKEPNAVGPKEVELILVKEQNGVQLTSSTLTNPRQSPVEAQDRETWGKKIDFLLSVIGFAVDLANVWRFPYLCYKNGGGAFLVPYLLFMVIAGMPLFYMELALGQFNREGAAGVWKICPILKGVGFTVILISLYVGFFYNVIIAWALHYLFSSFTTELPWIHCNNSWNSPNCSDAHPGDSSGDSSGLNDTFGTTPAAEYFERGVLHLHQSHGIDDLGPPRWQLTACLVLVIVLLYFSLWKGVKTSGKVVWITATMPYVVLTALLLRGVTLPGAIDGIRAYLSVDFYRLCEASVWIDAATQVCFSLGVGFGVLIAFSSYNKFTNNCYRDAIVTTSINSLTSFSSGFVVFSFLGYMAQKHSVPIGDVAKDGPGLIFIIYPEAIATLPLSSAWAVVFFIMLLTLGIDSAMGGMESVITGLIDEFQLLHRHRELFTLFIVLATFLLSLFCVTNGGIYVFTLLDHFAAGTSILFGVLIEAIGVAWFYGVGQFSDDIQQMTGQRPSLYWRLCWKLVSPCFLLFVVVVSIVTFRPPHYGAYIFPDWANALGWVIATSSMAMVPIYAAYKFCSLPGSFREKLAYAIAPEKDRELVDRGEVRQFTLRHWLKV
M1 agonist: M1 muscarinic receptor agonists, primary screen, CHO-M1 cells, Fluo-4 calcium, agonist mode; Muscarinic acetylcholine receptor M1; Fluo-4 calcium fluorescence; stronger effect = higher value; B-score at 10 µM; hit rate 3% among 64,000; AID 626, 2007;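 active means fluorescence rise, raw or as B-score row- and column-corrected plate score, outside the 99.7% band of its plate's samples, either direction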
D1 PAM confirm: D1 receptor positive allosteric modulators, retest, confirmation, cell-based, HEK293 D1, CRE-luciferase, duplicate. shares compounds with D1 allo mod. hit rate 88% among 2,200. dopamine EC30 potentiation; stronger effect = higher value. AID 642, 2007. luminescence at 10 µM;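 active means luminescence in either of two replicates above the same-plate mean plus 3 SD of the low-dose dopamine control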
D1 ag no DA: D1 receptor agonism without dopamine, confirmation, mechanism study for D1 allosteric modulator project, cell-based, HEK293 D1, CRE-luciferase, secondary assay 1; shares compounds with D1 allo mod; luminescence, no dopamine; stronger effect = higher value; luminescence at 10 µM; hit rate 0.8% among 1,900; in the data active means luminescence above about 3900
Isoprot counter: alters isoproterenol CRE-luciferase response in HEK293 cells; shares compounds with D1 allo mod; HEK293 D1 CRE-luciferase, isoproterenol EC30 counter-screen; hit rate 63% among 2,200; AID 647; calls only at 10 µM;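 active means luminescence in either replicate above plate mean of wells with a partly effective reference agonist dose plus 3 SD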;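 further: isoproterenol raises cAMP through native beta-adrenoceptor Gs so signal bypasses D1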
Active calls of the source: *. In the library only some 7.6% were active in any assay of this set; here they are far more common.

How did COc1ccc(CN2C(=O)c3ccccc3C2C(=O)NC2CCCC2)c(OC)c1 (stereo not drawn) do in these assays?
Jurkat tox 60K: -6; D1 allo mod: 0.088; M1 antagonist: -0.059; HEK293 NFkB inh: 19; DAT uptake mod: -0.28; M1 agonist: -0.27

Results for O=c1oc2ccccc2c2c1ncn2-c1ccccc1 ?
Jurkat tox 60K: -3; D1 allo mod: 3.6*; M1 antagonist: -0.098; HEK293 NFkB inh: 11; DAT uptake mod: -1.3; M1 agonist: -0.79; D1 PAM confirm: 9304*; D1 ag no DA: 1488; Isoprot counter: active

Results for CCCOC(=O)NC(CC)COC(=O)Nc1cccc(C)c1C (stereo not drawn) ?
Jurkat tox 60K: 5; D1 allo mod: 8.2*; M1 antagonist: 0.078; HEK293 NFkB inh: -1; DAT uptake mod: 0.89; M1 agonist: -0.28; D1 PAM confirm: 6072; D1 ag no DA: 1720; Isoprot counter: inactive

How did C=CCn1c(=O)c2c(C)c(C)sc2n2c(Nc3ccc(OC)cc3)nnc12 do in these assays?
Jurkat tox 60K: -2; D1 allo mod: 3.3*; M1 antagonist: 0.023; HEK293 NFkB inh: 18; DAT uptake mod: -0.59; M1 agonist: 0.9; D1 PAM confirm: 10192*; D1 ag no DA: 1584; Isoprot counter: inactive

What do the screens show for `CCOC(=O)NCCc1ccc(OC)cc1`?
Jurkat tox 60K: -8; D1 allo mod: 3.8*; M1 antagonist: 0.73; HEK293 NFkB inh: -6; DAT uptake mod: -0.68; M1 agonist: 0.32; D1 PAM confirm: 8468*; D1 ag no DA: 1752; Isoprot counter: inactive

How did N#Cc1cc2c(nc1SCC(=O)Nc1sc3c(c1C#N)CCC3)CCCCC2 do in these assays?
Jurkat tox 60K: 0; D1 allo mod: 6*; M1 antagonist: 1.3; HEK293 NFkB inh: -9; DAT uptake mod: -1.5; M1 agonist: -0.084; D1 PAM confirm: 10448*; D1 ag no DA: 1704; Isoprot counter: active

Results for CN1CCc2c(sc3c2c(=O)n(-c2cccc(Cl)c2)c2nncn32)C1 ?
Jurkat tox 60K: -6; D1 allo mod: -0.024; M1 antagonist: -0.21; HEK293 NFkB inh: -8; DAT uptake mod: -0.031; M1 agonist: -0.77

How did CCOc1ncccc1C(=O)NCC1COc2ccccc2O1 (stereo not drawn) do in these assays?
Jurkat tox 60K: 1; D1 allo mod: 13*; M1 antagonist: -0.15; HEK293 NFkB inh: 14; DAT uptake mod: -0.59; M1 agonist: 0.39; D1 PAM confirm: 17888*; Isoprot counter: active

What do the screens show for `Cc1cc(Cl)cc(C)c1OCC(=O)O`?
M1 antagonist: -0.28; HEK293 NFkB inh: 12; DAT uptake mod: -1.1; M1 agonist: 0.87

How did NC(=O)c1cc(Cc2ccccc2)sc1NC(=O)c1ccco1 do in these assays?
Jurkat tox 60K: -9; D1 allo mod: 8.4*; M1 antagonist: 0.15; HEK293 NFkB inh: -40; DAT uptake mod: -0.72; M1 agonist: 1.5; D1 PAM confirm: 15080*; D1 ag no DA: 1668; Isoprot counter: active

How did CCC(C)Sc1nc2c([nH]c3ccccc32)c(=O)n1C (stereo not drawn) do in these assays?
Jurkat tox 60K: -4; D1 allo mod: 5.5*; M1 antagonist: 0.25; HEK293 NFkB inh: 7; DAT uptake mod: -0.53; M1 agonist: -0.19; D1 PAM confirm: 14100*; D1 ag no DA: 1792; Isoprot counter: inactive

What do the screens show for `Cc1cccc2[nH]c(-c3ccc(NC(=O)c4ccco4)cc3)nc12`?
Jurkat tox 60K: 0; D1 allo mod: -1.9; M1 antagonist: 1.1; HEK293 NFkB inh: -20; DAT uptake mod: -0.0065; M1 agonist: 1.6

What do the screens show for `O=S(=O)(Nc1ccc2nc(-c3ccc(Br)o3)[nH]c2c1)c1ccccc1`?
Jurkat tox 60K: 1; D1 allo mod: 0.013; M1 antagonist: 0.77; HEK293 NFkB inh: -19; DAT uptake mod: -0.47; M1 agonist: 0.59

Results for CCN1C(=O)c2cccc3c(S(=O)(=O)Nc4ncccc4C)ccc1c23 ?
Jurkat tox 60K: 8; D1 allo mod: 7.9*; M1 antagonist: 0.2; HEK293 NFkB inh: 20; DAT uptake mod: 1.8; M1 agonist: -0.027; D1 PAM confirm: 9156*; D1 ag no DA: 1492; Isoprot counter: active

How did C=CCNc1nc(N(c2ccccc2)c2ccccc2)nc(-n2ccnc2)n1 do in these assays?
Jurkat tox 60K: -9; D1 allo mod: 1.4; M1 antagonist: -0.13; HEK293 NFkB inh: 4; DAT uptake mod: -0.038; M1 agonist: 0.59

Results for COC(=O)c1ccc(Oc2cc(C)nc(-n3nc(C)cc3C)n2)cc1 ?
Jurkat tox 60K: 100*; D1 allo mod: 7.8*; M1 antagonist: -0.3; HEK293 NFkB inh: 37; DAT uptake mod: -0.65; M1 agonist: 0.18; D1 PAM confirm: 18884*; D1 ag no DA: 1876; Isoprot counter: active

How did COC(=O)c1ccc(-c2ccc(C(=O)N3CCCN(C)CC3)cc2)cc1 do in these assays?
Jurkat tox 60K: -2; D1 allo mod: -0.41; M1 antagonist: 0.58; HEK293 NFkB inh: 10; DAT uptake mod: 0.94; M1 agonist: -0.052

What do the screens show for `COc1ccc(NC(=O)c2nc[nH]c2C(=O)Nc2ccccc2C)cc1`?
Jurkat tox 60K: 4; D1 allo mod: 7.5*; M1 antagonist: 0.4; HEK293 NFkB inh: 21; DAT uptake mod: -1; M1 agonist: 0.38; D1 PAM confirm: 14740*; D1 ag no DA: 1512; Isoprot counter: active

Results for CC(C(=O)N1CCOCC1)(c1ccccc1)c1ccccc1 ?
D1 allo mod: 0.095; M1 antagonist: 0.47; HEK293 NFkB inh: 18; DAT uptake mod: -1.3; M1 agonist: 0.026

Results for COc1ccc(Nc2nc3ccccc3nc2C)cc1 ?
Jurkat tox 60K: 1; D1 allo mod: 3.1*; M1 antagonist: -0.31; HEK293 NFkB inh: 17; DAT uptake mod: 2.1; M1 agonist: -0.058; D1 PAM confirm: 8152*; Isoprot counter: inactive

What do the screens show for `Cc1csc2c(C#N)c(=O)c3c(n12)CCC3`?
Jurkat tox 60K: -1; D1 allo mod: 4.4*; M1 antagonist: 0.35; HEK293 NFkB inh: 6; DAT uptake mod: -0.8; M1 agonist: -0.19; D1 PAM confirm: 6564*; D1 ag no DA: 1476; Isoprot counter: inactive

Results for COCc1nnc(NS(=O)(=O)c2c(C)cc(C)cc2C)s1 ?
DAT uptake mod: -1
